{"source": "paper PMC3064798", "about": "(Nucleic Acids Research, 2011)", "target": "T1, Vent(exo^−) polymerase (Thermococcus litoralis, UniProt P30317, D141A/DEL1082-1471/DEL495-1032/E143A)", "T1 sequence (P30317 with tags, fused parts or gaps D141A/E143A/DEL495-1032/DEL1082-1471)": "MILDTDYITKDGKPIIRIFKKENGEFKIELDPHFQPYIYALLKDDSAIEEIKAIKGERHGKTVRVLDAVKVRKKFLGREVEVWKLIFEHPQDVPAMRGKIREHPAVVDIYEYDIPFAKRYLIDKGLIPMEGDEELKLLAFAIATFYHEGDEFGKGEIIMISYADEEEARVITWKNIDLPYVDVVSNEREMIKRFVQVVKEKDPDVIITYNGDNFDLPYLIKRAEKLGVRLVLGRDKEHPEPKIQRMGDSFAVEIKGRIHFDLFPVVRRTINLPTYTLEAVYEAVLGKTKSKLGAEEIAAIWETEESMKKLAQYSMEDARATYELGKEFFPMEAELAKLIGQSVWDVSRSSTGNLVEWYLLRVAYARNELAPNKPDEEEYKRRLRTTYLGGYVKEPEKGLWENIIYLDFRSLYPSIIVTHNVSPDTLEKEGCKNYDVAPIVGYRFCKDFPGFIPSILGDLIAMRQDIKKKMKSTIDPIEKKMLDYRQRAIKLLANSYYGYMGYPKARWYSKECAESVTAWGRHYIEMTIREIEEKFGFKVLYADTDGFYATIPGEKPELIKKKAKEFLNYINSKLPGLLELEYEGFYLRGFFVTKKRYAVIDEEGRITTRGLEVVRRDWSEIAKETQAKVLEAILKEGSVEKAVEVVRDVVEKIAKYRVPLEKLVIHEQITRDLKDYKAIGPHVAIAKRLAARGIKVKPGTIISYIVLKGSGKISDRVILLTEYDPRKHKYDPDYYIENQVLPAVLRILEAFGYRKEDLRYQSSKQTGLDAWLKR", "test": "Nucleotide selectivity", "format": "biochemical", "settings": "against a 'G' template base", "how_it_was_run": "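Base discrimination was measured by PEP assay. OligoTemplate-4 was replaced with 40 nM oligoTemplate-2 or oligoTemplate-5 to give mismatched template bases. For the T—G mismatch, 5 nM BODIPY-FL primer-3 was hybridised to 40 nM oligoTemplate-8. The selectivity ratio is the mismatched IC50 divided by the matched IC50.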", "data": [{"smiles": "CC(C)C(OCc1cn([C@H]2C[C@H](O)[C@@H](COP(=O)(O)OP(=O)(O)OP(=O)(O)O)O2)c(=O)[nH]c1=O)c1ccccc1[N+](=O)[O-]", "note": "(mixture of isomers) [dU.III, 5-[1-(2-Nitrophenyl)-2-methyl-propyloxy]methyl-2'-deoxyuridine-5’-triphosphate]", "values": [{"measurement": "Selectivity ratio (mismatched IC50/matched IC50)", "value": "poorly extending the primer before revealing inhibitory effects"}]}]}
